Measurements as given in ChEMBL document CHEMBL1765085, “Cytotoxic and apoptosis-inducing activities of triterpene acids from Poria cocos” (J Nat Prod, 2011).
Calls of active or inactive are those of the source. No cut-off for these calls is given here.

Experiments:
[1] = system: HL-60; assay: Induction of apoptosis in human HL60 cells assessed as early apoptotic cells at 30 uM after 48 hrs by AnnexinV/propidium iodide staining (Rvb =7.6%)
[2] = Cytotoxicity in human CRL1579 cells assessed as cell viability after 48 hrs by MTT assay; type: functional, cell-based
How it was run: (§1)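 Growth conditions: RPMI 1640 for HL60, CRL1579, NIH:OVCAR-3, SK-BR-3, DU145 and PANC-1; D-MEM for A549; MEM for WI-38; all with 10% FBS and antibiotics, 37 °C, 5% CO2. Seeded at 3 × 10^3 cells/well (OVCAR-3 1 × 10^4), then treated 48 h with 10^-4 to 10^-6 M. MTT for 3 h, formazan dissolved in 0.04 M HCl/2-propanol, A570/630. IC50 (50% growth inhibition) from triplicates.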

[3] = system: HL-60; assay: Cell cycle arrest in human HL60 cells assessed as accumulation at G2/M phase at 30 uM after 24 hrs by flow cytometry (reference value: 6.0%); type: functional
How it was run: (§2)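 Cells seeded at 1 × 10^5 per sample for HL60 and 1.5 × 10^5 for A549, then exposed to 30 μM for 0, 24 or 48 h. After a PBS wash, DNA was stained with Nim-DAPI for 10 min at room temperature. Phase distribution was read by flow cytometry, with the sub-G1 (fragmented DNA) fraction taken as the apoptosis index. Values are means of three experiments.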

[4] = system: A549; assay: Cell cycle arrest in human A549 cells assessed as accumulation at S phase at 30 uM after 24 hrs by flow cytometry (reference value: 27.7%); type: functional
How it was run: as §2

[5] = system: A549; assay: Induction of mitochondrial signal transduction pathway-mediated apoptosis in human A549 cells assessed as increase in Bax level at 30 uM after 24 to 48 hrs by Western blot analysis; type: functional, cell-based
How it was run: (§3)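 A549 cells (1.5 × 10^5) were pre-incubated 24 h, then given 30 μM for 24 or 48 h. Whole-cell lysates were run on 15% SDS-PAGE, transferred to PVDF and probed overnight at 4 °C for Bax, Bcl-2 and β-actin. The Bcl-2 band was quantified by densitometry relative to untreated cells, n = 3.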

[6] = system: A549; assay: Induction of apoptosis in human A549 cells assessed as early apoptotic cells at 30 uM after 48 hrs by AnnexinV/propidium iodide staining (Rvb =4.3%); type: functional
[7] = system: OVCAR-3; assay: Cytotoxicity in human OVCAR3 cells assessed as cell viability after 48 hrs by MTT assay; type: functional, cell-based; settings: OVCAR-3, 48 h
How it was run: as §1

[8] = system: A549; assay: Induction of apoptosis in human A549 cells assessed as early apoptotic cells at 30 uM after 24 hrs by AnnexinV/propidium iodide staining (Rvb =4.3%); type: functional
[9] = system: A549; assay: Induction of mitochondrial signal transduction pathway-mediated apoptosis in human A549 cells assessed as decrease in Bcl-2 level at 30 uM after 24 to 48 hrs by Western blot analysis; type: functional, cell-based
How it was run: as §3

[10] = Cytotoxicity in human AZ-521 cells assessed as cell viability after 48 hrs by MTT assay; type: functional, cell-based; settings: AZ-521, 48 h
[11] = system: HL-60; assay: Cell cycle arrest in human HL60 cells assessed as accumulation at S phase at 30 uM after 48 hrs by flow cytometry (reference value: 42.6%); type: functional
How it was run: as §2

[12] = system: A549; assay: Induction of apoptosis in human A549 cells assessed as viable cells at 30 uM after 48 hrs by AnnexinV/propidium iodide staining (Rvb =91.2%); type: functional; settings: A549, 48 h, read-out: Activity
[13] = system: HL-60; assay: Cytotoxicity in human HL60 cells assessed as cell viability after 48 hrs by MTT assay; type: functional, cell-based; settings: HL-60, 48 h
How it was run: as §1

[14] = system: DU-145; assay: Cytotoxicity in human DU145 cells assessed as cell viability after 48 hrs by MTT assay; type: functional, cell-based; settings: DU-145, 48 h
How it was run: as §1

[15] = system: HL-60; assay: Induction of apoptosis in human HL60 cells assessed as early apoptotic cells at 30 uM after 24 hrs by AnnexinV/propidium iodide staining (Rvb =7.6%)
[16] = system: HL-60; assay: Induction of apoptosis in human HL60 cells assessed as late apoptotic cells at 30 uM after 48 hrs by AnnexinV/propidium iodide staining (Rvb =3.3%); type: functional
[17] = system: A549; assay: Induction of apoptosis in human A549 cells assessed as necrotic cells at 30 uM after 48 hrs by AnnexinV/propidium iodide staining (Rvb =3.4%); type: functional
[18] = system: HL-60; assay: Cell cycle arrest in human HL60 cells assessed as accumulation at sub-G1 phase at 30 uM after 24 hrs by flow cytometry (reference value: 3.0%); type: functional
How it was run: as §2

[19] = system: A549; assay: Induction of mitochondrial signal transduction pathway-mediated apoptosis in human A549 cells assessed as increase in cleaved caspase-9 level at 30 uM after 24 to 48 hrs by Western blot analysis
[20] = system: WI-38; assay: Cytotoxicity against human WI38 cells assessed as cell viability after 48 hrs by MTT assay; type: cell-based; settings: WI-38, 48 h
How it was run: as §1

[21] = system: A549; assay: Cytotoxicity in human A549 cells assessed as cell viability after 48 hrs by MTT assay; type: functional, cell-based; settings: A549, 48 h
How it was run: as §1

[22] = system: HL-60; assay: Induction of apoptosis in human HL60 cells assessed as late apoptotic cells at 30 uM after 24 hrs by AnnexinV/propidium iodide staining (Rvb =3.3%); type: functional
[23] = system: HL-60; assay: Cell cycle arrest in human HL60 cells assessed as accumulation at sub-G1 phase at 30 uM after 48 hrs by flow cytometry (reference value: 3.0%); type: functional
How it was run: as §2

[24] = system: HL-60; assay: Induction of mitochondrial signal transduction pathway-mediated apoptosis in human HL60 cells assessed as increase in cleaved caspase-8 level at 30 uM after 8 hrs by Western blot analysis; type: functional, cell-based
How it was run: (§4)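 HL60 cells (1 × 10^6) pre-incubated 24 h, then exposed to 30 μM final for 8 h. Whole-cell lysates in extraction buffer, resolved on 15% SDS-PAGE, blotted to PVDF, probed overnight at 4 °C with anti-caspase-8 or anti-caspase-9 primary antibodies, β-actin as loading reference. Procaspase loss and cleaved caspase bands read.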

[25] = system: HL-60; assay: Induction of mitochondrial signal transduction pathway-mediated apoptosis in human HL60 cells assessed as decrease in Bcl-2 level at 30 uM after 8 to 24 hrs by Western blot analysis; settings: TDE = time-dependent effect
[26] = system: HL-60; assay: Induction of mitochondrial signal transduction pathway-mediated apoptosis in human HL60 cells assessed as increase in cleaved caspase-3 level at 30 uM after 8 hrs by Western blot analysis; type: functional, cell-based
How it was run: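 HL60 cells (1 × 10^6) were pre-incubated 24 h, then given 30 μM for 8 or 24 h. Whole-cell lysates were run on 15% SDS-PAGE, transferred to PVDF and probed overnight at 4 °C for procaspase and cleaved caspase-3, with β-actin as loading control.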

[27] = system: HL-60; assay: Induction of apoptosis in human HL60 cells assessed as viable cells at 30 uM after 24 hrs by AnnexinV/propidium iodide staining (Rvb =85.6%); type: functional; settings: HL-60, 24 h, read-out: Activity
[28] = system: HL-60; assay: Induction of mitochondrial signal transduction pathway-mediated apoptosis in human HL60 cells assessed as increase in cleaved caspase-9 level at 30 uM after 8 hrs by Western blot analysis; type: functional, cell-based
How it was run: as §4

Compound: C=C(CC[C@@H](CO)[C@H]1[C@H](O)C[C@@]2(C)C3=CC[C@@H](C(=C)C)[C@](C)(CCCO)C3=CC[C@]12C)C(C)C [PORICOTRIOL A]
- Activity [1]: 52.5%
- IC50 [2]: 5.5 µM
- Activity [3]: 8.8%
- Activity [4]: 7.8%
- Activity [5]: inactive
- Activity [6]: 24.1%
- IC50 [7]: 2.2 µM
- Activity [8]: 3.5%
- Activity [9]: Active
- IC50 [10]: 1.4 µM
- Activity [11]: 30.5%
- viability at 30 µM [12]: 49.3%
- IC50 [13]: 1.9 µM
- IC50 [14]: 14.5 µM
- Activity [15]: 48.1%
- Activity [16]: 30.4%
- Activity [17]: 6.3%
- Activity [18]: 35.4%
- Activity [19]: inactive
- IC50 [20]: 55.7 µM
- IC50 [21]: 4.2 µM
- Activity [22]: 14%
- Activity [23]: 38.7%
- Activity [24]: Active
- Activity [25]: tde
- Activity [26]: Active
- viability at 30 µM [27]: 34.8%
- Activity [28]: Active
